The nature of data set [1]: folding enthalpy; higher = less favourable; fluorescence melt of hairpins on a sequencing array, two-state fit. Conditions: sodium 0.088 M. In outline:
(§1)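 On a sequenced MiSeq flow cell, library hairpins with annealed Cy3 and quencher oligos were imaged for Cy3 fluorescence in 2.5 °C steps up to 60 °C, in 50 mM Na-HEPES pH 8.0, 25 mM NaCl. Normalisation used pre-quench Cy3 and control constructs. Bootstrapped two-state fits gave melting temperature and folding enthalpy, combined by inverse variance across four replicates and with fitted temperatures raised by 9.35 °C to match UV melts.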

The nature of data set [2]: melting temperature; fluorescence melt of hairpins on a sequencing array, two-state fit, raised by 9.35 °C to match UV melts. Conditions: sodium 0.088 M. In outline: as §1

In the case of GTAGCGACGAAAGTCTAC (((..(((....)))))), in data set [1], the folding enthalpy is -13.2 kcal/mol. Moreover, the Tm in data set [2] is 26.9 °C.
In the case of GGTCACGAAAGTGGGACC ((((((....)))..))), the folding enthalpy in data set [1] was -23.4 kcal/mol. The Tm in data set [2] was 48 °C.
The corresponding values for GAACCCGAAAGGGTTTC ((((((....))).))) are -12.1 kcal/mol and 56.9 °C.
The corresponding values for GTTTCGAAAGAAAC (((((....))))) are -29.1 kcal/mol and 53.6 °C.
Regarding GAACTCGGAAACGAGTTC (((((((....))))))), the folding enthalpy in data set [1] is -40.9 kcal/mol. For the same sequence, in data set [2], the Tm turned out to be 67 °C.
As to GGAGATCCGAAAGGATCC (((..(((....)))))), the folding enthalpy in data set [1] was -9.31 kcal/mol. The Tm in data set [2] was 42 °C.
The corresponding values for GGATTGGAAACAATCC ((((((....)))))) are -36.7 kcal/mol and 55.5 °C.
Consider GATCAGGGACTGATC ((((((...)))))), for which, in data set [1], the folding enthalpy is -39.5 kcal/mol. Also, in data set [2], the Tm came to 59.6 °C.
The corresponding values for CGCGGAACTTCCGCG ((((((...)))))) are -37.8 kcal/mol and 61.3 °C.
The corresponding values for GCGTTCGAAAGAATGCGC ((((((....)))..))) are -28.8 kcal/mol and 57.3 °C.
The corresponding values for GCGTAACACGC ((((...)))) are -20.9 kcal/mol and 55.7 °C.
Take GACTCACGAAAGTGTGTC (((.(((....))).))): the folding enthalpy in data set [1] is -38.5 kcal/mol. The Tm in data set [2] was found to be 53.7 °C.
The corresponding values for GGTACGGGAAACCATACC ((((.((....)).)))) are -28.2 kcal/mol and 36.7 °C.
On to GTCACCGAAAGGTTAGAC ((((((....)))..))), for which the folding enthalpy in data set [1] was -17.1 kcal/mol. In data set [2], the Tm was found to be 39.4 °C.
As for GGACGAGGAAACTCGCCC ((.((((....)))).)), the folding enthalpy in data set [1] is -23.3 kcal/mol. Besides, the Tm in data set [2] turned out to be 51.7 °C.
The corresponding values for GATCACGAAAGTGGAATC ((((((....)))..))) are -10.3 kcal/mol and 32.1 °C.
The corresponding values for GAATAGGGAAACCTGTTC (((.(((....))).))) are -30.6 kcal/mol and 38.2 °C.
The corresponding values for GAAACAGGAAACTGCTTC (((.(((....))).))) are -21.9 kcal/mol and 31.6 °C.
Turning to GTGTCGTCGAAAGACCAC (((..(((....)))))), in data set [1], the folding enthalpy is -19.2 kcal/mol. Also, in data set [2], the Tm stood at 38.4 °C.
On to GGGCAACGAAAGTTTCCC (((.(((....))).))), for which the folding enthalpy in data set [1] was -32.1 kcal/mol. The Tm in data set [2] was found to be 47.4 °C.
The corresponding values for GCGGCGATCCGC ((((....)))) are -16.7 kcal/mol and 54 °C.
GATCGAACCCTCGATC ((((((....)))))): the folding enthalpy in data set [1] was -39.5 kcal/mol. In data set [2], the Tm is 50.2 °C.
As to GCTTTGCGAAAGCGGAGC (((..((....))..))), the folding enthalpy in data set [1] was -17.3 kcal/mol. For the same sequence, the Tm in data set [2] was 53.6 °C.
The corresponding values for GCTTAGCGAAAGCATAGC (((..((....))..))) are -16.8 kcal/mol and 45.7 °C.
The corresponding values for GCAGCAGGAAACCGCTGC (((((.(....).))))) are -41.3 kcal/mol and 58.1 °C.
The corresponding values for GACAATGGAAACATCGTC (((.(((....))).))) are -26.4 kcal/mol and 32.5 °C.
With GCCGCAGGAAACCGCAGC ((.((.(....).)).)), the folding enthalpy in data set [1] is -9.87 kcal/mol. For the same sequence, the Tm in data set [2] was 31.2 °C.
Regarding GATCAACCAGTTGATC ((((((....)))))), the folding enthalpy in data set [1] is -41.9 kcal/mol. In data set [2], the Tm came to 50.4 °C.
The corresponding values for GATTATGGAAACATGATC (((.(((....))).))) are -32.8 kcal/mol and 35.5 °C.
The corresponding values for GTAACCGAAAGGTGCTAC ((((((....)))..))) are -13.1 kcal/mol and 39.1 °C.
Consider GCGTTGGGAAACTAACGC (((((.(....).))))), for which, in data set [1], the folding enthalpy was -47.8 kcal/mol. For the same sequence, in data set [2], the Tm was 55.5 °C.
The corresponding values for GACGTGGGAAACCATGTC (((.(((....))).))) are -42.7 kcal/mol and 51.4 °C.
The corresponding values for GCCACTGGAAACAATGGC ((((.((....)).)))) are -26.7 kcal/mol and 42.2 °C.
Regarding GTGAGCGAAAGCTTACAC ((((((....)))..))), the folding enthalpy in data set [1] is -14 kcal/mol. For the same sequence, the Tm in data set [2] worked out at 49 °C.
The corresponding values for GTAGTCGAAAGACGGTAC ((((((....)))..))) are -11.8 kcal/mol and 39.2 °C.
The corresponding values for GCTACGCGAAAGCTAAGC (((..((....))..))) are -13.1 kcal/mol and 38.8 °C.
GCGGGAGGAAACTCTCGC (((.(((....))).))): the folding enthalpy in data set [1] is -37.2 kcal/mol. Besides, the Tm in data set [2] is 57.5 °C.

The values are drawn from the array DNA melting data of Ke et al. (doi:10.1101/2024.01.08.574731).
